Article PMC7564327 (Acta Pharmaceutica Sinica. B, 2020)
Structures can show the parent of a compound that is named as a salt.

Columns and labels:
hOAT3 = target: T1, hOAT3 (Homo sapiens, UniProt Q8TCC7); test: Cellular uptake and kinetics in S2-hOAT3 vs Mock cells; type: in vitro ADME
T1 sequence (Q8TCC7 1-542): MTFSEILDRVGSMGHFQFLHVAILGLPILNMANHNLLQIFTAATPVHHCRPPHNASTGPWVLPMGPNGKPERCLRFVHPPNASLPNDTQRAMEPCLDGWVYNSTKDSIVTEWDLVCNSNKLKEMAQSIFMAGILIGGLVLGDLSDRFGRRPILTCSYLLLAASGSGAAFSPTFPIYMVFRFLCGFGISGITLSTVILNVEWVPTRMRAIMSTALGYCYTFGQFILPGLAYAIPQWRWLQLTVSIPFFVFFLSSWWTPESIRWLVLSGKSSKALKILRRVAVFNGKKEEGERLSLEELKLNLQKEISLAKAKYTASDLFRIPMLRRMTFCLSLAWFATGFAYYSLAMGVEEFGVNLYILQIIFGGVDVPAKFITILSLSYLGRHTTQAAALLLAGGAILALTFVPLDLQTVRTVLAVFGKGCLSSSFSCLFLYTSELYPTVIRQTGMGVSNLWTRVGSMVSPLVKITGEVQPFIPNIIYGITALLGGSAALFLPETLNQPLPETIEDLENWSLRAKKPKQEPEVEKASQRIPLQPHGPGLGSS

hOATP1B3 = target: T2, hOATP1B3 (Homo sapiens, UniProt Q9NPD5); test: Cellular uptake and kinetics in HEK293-hOATP1B3 vs Mock cells; type: in vitro ADME
T2 sequence (Q9NPD5 1-702): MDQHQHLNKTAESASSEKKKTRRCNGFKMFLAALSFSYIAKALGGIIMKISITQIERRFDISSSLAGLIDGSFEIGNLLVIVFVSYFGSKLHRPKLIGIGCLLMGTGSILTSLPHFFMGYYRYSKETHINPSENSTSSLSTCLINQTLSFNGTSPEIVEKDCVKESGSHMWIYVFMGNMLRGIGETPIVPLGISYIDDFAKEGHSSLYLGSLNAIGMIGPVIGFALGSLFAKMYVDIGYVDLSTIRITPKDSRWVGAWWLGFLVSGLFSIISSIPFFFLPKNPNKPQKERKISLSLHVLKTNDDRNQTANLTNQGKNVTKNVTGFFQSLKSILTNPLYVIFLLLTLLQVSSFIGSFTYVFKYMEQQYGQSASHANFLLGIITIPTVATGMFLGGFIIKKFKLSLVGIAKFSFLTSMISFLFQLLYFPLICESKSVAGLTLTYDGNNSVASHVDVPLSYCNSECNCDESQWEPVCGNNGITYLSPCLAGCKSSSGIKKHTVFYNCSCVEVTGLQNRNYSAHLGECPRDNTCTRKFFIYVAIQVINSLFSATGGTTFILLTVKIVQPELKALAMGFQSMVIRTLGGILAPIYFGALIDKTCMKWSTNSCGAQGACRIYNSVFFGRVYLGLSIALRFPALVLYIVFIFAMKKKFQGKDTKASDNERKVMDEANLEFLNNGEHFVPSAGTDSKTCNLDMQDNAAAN
Procedure, shortened: (§1)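 Transfected cells and matching Mock cells were seeded at 2 × 10⁵ cells/mL and grown 2 days. After a DPBS (pH 7.4) wash and 10 min preincubation at 37 °C, cells took up 100 μmol/L test compound for 2–5 min at 37 °C. Uptake was stopped with three ice-cold DPBS washes, followed by methanol extraction and HPLC–MS. Values were normalised to BCA protein and compared with Mock.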

hOATP1B1 = target: T3, hOATP1B1 (Homo sapiens, UniProt Q9Y6L6); test: Cellular uptake and kinetics in HEK293-hOATP1B1 vs Mock cells; type: in vitro ADME
T3 sequence (Q9Y6L6 1-691): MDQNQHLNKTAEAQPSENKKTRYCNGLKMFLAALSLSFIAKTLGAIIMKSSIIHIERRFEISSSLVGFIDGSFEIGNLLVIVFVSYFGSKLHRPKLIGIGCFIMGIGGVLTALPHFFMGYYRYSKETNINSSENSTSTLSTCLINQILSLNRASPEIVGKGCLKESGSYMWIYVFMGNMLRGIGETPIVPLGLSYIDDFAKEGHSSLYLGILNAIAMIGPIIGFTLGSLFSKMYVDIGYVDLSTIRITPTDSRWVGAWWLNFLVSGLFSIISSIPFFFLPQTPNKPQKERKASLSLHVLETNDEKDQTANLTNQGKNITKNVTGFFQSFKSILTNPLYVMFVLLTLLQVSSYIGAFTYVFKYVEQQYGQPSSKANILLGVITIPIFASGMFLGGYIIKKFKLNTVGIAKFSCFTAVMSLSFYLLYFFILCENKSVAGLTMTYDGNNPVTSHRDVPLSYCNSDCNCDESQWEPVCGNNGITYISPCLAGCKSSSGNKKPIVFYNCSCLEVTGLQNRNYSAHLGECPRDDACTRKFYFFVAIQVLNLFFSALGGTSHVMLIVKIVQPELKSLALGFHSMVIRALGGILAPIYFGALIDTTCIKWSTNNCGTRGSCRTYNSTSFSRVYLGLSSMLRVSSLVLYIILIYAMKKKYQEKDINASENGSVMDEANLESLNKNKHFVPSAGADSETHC

hOATP2B1 = target: T4, hOATP2B1 (Homo sapiens, UniProt O94956); test: Cellular uptake in HEK293-hOATP2B1 vs Mock cells; type: in vitro ADME
T4 sequence (O94956 1-709): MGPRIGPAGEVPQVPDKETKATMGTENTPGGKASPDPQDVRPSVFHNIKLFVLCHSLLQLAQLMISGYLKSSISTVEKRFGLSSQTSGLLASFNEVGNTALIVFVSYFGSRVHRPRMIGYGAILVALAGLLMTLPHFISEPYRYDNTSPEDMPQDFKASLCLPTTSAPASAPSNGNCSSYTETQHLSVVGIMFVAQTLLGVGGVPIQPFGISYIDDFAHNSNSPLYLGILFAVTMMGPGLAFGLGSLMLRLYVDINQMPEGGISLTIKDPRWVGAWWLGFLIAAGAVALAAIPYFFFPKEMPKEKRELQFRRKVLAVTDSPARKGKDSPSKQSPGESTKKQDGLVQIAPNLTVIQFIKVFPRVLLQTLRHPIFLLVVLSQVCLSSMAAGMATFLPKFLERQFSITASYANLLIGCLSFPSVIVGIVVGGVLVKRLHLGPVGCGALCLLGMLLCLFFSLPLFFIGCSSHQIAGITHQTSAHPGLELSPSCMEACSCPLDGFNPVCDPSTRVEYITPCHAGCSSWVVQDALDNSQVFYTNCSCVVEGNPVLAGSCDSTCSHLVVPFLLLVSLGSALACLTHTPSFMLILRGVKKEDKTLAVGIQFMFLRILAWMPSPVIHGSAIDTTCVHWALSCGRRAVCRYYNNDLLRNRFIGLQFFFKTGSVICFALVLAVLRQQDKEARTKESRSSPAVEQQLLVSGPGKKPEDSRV

mice liver slices = test: In vitro uptake of TDE in mice liver slices; type: in vitro ADME, Kunming mice; conditions: TDE 10 μmol/L
Procedure, shortened: (§2)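 Kunming mice (20–25 g, fasted 12 h) were anaesthetised with urethane, and kidney or liver was decapsulated into ice-cold oxygenated buffer at pH 7.5. Slices of about 30 mg were preincubated 5 min under carbogen at 4 or 37 °C. They were then incubated with 10 μmol/L test compound for 5, 10 or 30 min, with or without reference OAT1/OAT3 or OATP inhibitors or co-ingredients. Slices were then washed, blotted, weighed and homogenised, then extracted with methanol and an internal standard for HPLC–MS.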

hOAT1 = target: T5, hOAT1 (Homo sapiens, UniProt Q4U2R8); test: Cellular uptake in MDCK-hOAT1 vs Mock cells; type: in vitro ADME; conditions: 100 μmol/L, substrate if >2-fold of wild type
T5 sequence (Q4U2R8 1-563): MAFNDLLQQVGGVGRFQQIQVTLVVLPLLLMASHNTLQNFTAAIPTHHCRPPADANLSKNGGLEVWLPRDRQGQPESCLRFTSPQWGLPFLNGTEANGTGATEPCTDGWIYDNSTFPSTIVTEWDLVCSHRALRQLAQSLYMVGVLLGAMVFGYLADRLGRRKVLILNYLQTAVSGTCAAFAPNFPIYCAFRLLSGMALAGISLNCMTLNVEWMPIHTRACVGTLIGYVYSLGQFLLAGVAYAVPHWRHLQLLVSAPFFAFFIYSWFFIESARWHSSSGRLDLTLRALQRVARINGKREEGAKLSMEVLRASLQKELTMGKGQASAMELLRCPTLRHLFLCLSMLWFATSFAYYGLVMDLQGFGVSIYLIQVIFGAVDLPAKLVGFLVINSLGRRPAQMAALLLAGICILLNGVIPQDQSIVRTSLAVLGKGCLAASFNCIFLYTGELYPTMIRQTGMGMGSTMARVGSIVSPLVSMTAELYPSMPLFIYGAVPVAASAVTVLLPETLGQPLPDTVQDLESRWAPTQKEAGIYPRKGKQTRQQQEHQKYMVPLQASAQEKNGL
Procedure, shortened: as §1

mice kidney slices = test: In vitro uptake of TDE in mice kidney slices; type: in vitro ADME, Kunming mice; conditions: TDE 10 μmol/L
Procedure, shortened: as §2

[1] = substrate: COc1cc2c(cc1OC)[C@@H]1Cc3ccc(OC)c(OC)c3CN1CC2; test: Cellular uptake and kinetics in S2-hOAT3 vs Mock cells; type: in vitro ADME, human; conditions: other: hOAT3, TDE 0.03-10 μmol/L, 2 min, 37 °C, Eadie-Hofstee, pH 7.4
[2] = 100 μmol/L, substrate if >2-fold of wild type

With `CC12CCC3c4ccc(OS(=O)(=O)O)cc4CCC3C1CCC2=O` (stereo not drawn) [3H-ES, 3H-estrone sulfate, reference compound] the “accumulation of model substrate, fold higher than in Mock cells” value (hOAT3; 50 nmol/L 3H-ES, 2 min, S2-hOAT3 vs Mock) was 5.6 fold, the “Uptake rate, Control” value (hOAT3; S2-hOAT3, 50 nmol/L 3H-ES, 2 min) was 0.62 ± 0.015∗∗ pmol/mg protein/min and the “Uptake rate, Control + inhibitor” value (hOAT3; S2-hOAT3, 50 nmol/L 3H-ES, 2 min, inhibitor not named) was 0.29 ± 0.17 pmol/mg protein/min. For the same molecule, the “accumulation of model substrate, fold higher than in Mock cells” value (hOATP1B3; 50 nmol/L 3H-ES, 2 min, HEK293-hOATP1B3 vs Mock) was 4.7 fold, the “Uptake rate, Control” value (hOATP1B3; HEK293-hOATP1B3, 50 nmol/L 3H-ES, 2 min) was 0.52 ± 0.017∗∗ pmol/mg protein/min and the “Uptake rate, Control + inhibitor” value (hOATP1B3; HEK293-hOATP1B3, 50 nmol/L 3H-ES, 2 min, inhibitor not named) was 0.24 ± 0.13 pmol/mg protein/min. For the same molecule, the “accumulation of model substrate, fold higher than in Mock cells” value (hOATP1B1; 50 nmol/L 3H-ES, 2 min, HEK293-hOATP1B1 vs Mock) was 10.3 fold, the “Uptake rate, Control” value (hOATP1B1; HEK293-hOATP1B1, 50 nmol/L 3H-ES, 2 min) was 1.13 ± 0.11∗∗ pmol/mg protein/min and the “Uptake rate, Control + inhibitor” value (hOATP1B1; HEK293-hOATP1B1, 50 nmol/L 3H-ES, 2 min, inhibitor not named) was 0.35 ± 0.14 pmol/mg protein/min. The “accumulation of model substrate, fold higher than in Mock cells” value (hOATP2B1; 50 nmol/L 3H-ES, 2 min, HEK293-hOATP2B1 vs Mock) was 4.2 fold, the “Uptake rate, Control” value (hOATP2B1; HEK293-hOATP2B1, 50 nmol/L 3H-ES, 2 min) was 0.46 ± 0.011∗∗ pmol/mg protein/min and the “Uptake rate, Control + inhibitor” value (hOATP2B1; HEK293-hOATP2B1, 50 nmol/L 3H-ES, 2 min, inhibitor not named) was 0.19 ± 0.034 pmol/mg protein/min.

In the case of `CO[C@H]1/C=C/O[C@@]2(C)Oc3c(C)c(O)c4c(O)c(c(/C=N/N5CCN(C)CC5)c(O)c4c3C2=O)NC(=O)/C(C)=C\C=C\[C@H](C)[C@H](O)[C@@H](C)[C@@H](O)[C@@H](C)[C@H](OC(C)=O)[C@@H]1C` [Rifampicin, rifampicin, reference compound], the “effect on the uptake of TDE in liver slices” value (mice liver slices; mice liver slices) is reported as “could inhibit”.

In the case of `COc1cc2c(cc1OC)[C@@H]1Cc3ccc(OC)c(OC)c3CN1CC2` [TDE, tetrahydropalmatine], the “accumulation in S2-hOAT3, fold higher than wild type (S2-Mock)” value (hOAT3; [2]) is reported as “about 2.25 fold”, the “accumulation in MDCK-hOAT1, fold higher than in MDCK-Mock” value (hOAT1) is reported as “about 1.25 fold” and the “accumulation of TDE at 37 °C, fold greater than at 4 °C” value (mice liver slices; liver slices, 30 min) is reported as “approximately 2.3 fold”. For the same molecule, the “accumulation in HEK293-hOATP1B3 vs HEK293 wild type” value (hOATP1B3; [2]) was 3.31 fold, the Vmax (hOATP1B3; hOATP1B3, TDE 0.03-10 μmol/L, 2 min, 37 °C, Eadie-Hofstee) was 512.09 pmol/mg protein/min and the Km at 2 min (hOATP1B3; human, pH 7.4) was 6.72 µM. The “accumulation in hOATP1B1-overexpressed cell lines compared to wild type” value (hOATP1B1; 100 μmol/L) was “could largely accumulate” and the “accumulation in HEK293-hOATP2B1 vs HEK293 wild type” value (hOATP2B1; [2]) was “less than 2 fold”.

For `CCCN(CCC)S(=O)(=O)c1ccc(C(=O)O)cc1` [probenecid, reference compound], the “effect on the uptake of TDE in kidney slices” value (mice kidney slices) was “could inhibit”.

B1: hOAT3 (Homo sapiens) (protein)
chain: MTFSEILDRVGSMGHFQFLHVAILGLPILNMANHNLLQIFTAATPVHHCRPPHNASTGPWVLPMGPNGKPERCLRFVHPPNASLPNDTQRAMEPCLDGWVYNSTKDSIVTEWDLVCNSNKLKEMAQSIFMAGILIGGLVLGDLSDRFGRRPILTCSYLLLAASGSGAAFSPTFPIYMVFRFLCGFGISGITLSTVILNVEWVPTRMRAIMSTALGYCYTFGQFILPGLAYAIPQWRWLQLTVSIPFFVFFLSSWWTPESIRWLVLSGKSSKALKILRRVAVFNGKKEEGERLSLEELKLNLQKEISLAKAKYTASDLFRIPMLRRMTFCLSLAWFATGFAYYSLAMGVEEFGVNLYILQIIFGGVDVPAKFITILSLSYLGRHTTQAAALLLAGGAILALTFVPLDLQTVRTVLAVFGKGCLSSSFSCLFLYTSELYPTVIRQTGMGVSNLWTRVGSMVSPLVKITGEVQPFIPNIIYGITALLGGSAALFLPETLNQPLPETIEDLENWSLRAKKPKQEPEVEKASQRIPLQPHGPGLGSS
B1 gave a Km [1] of 1.44 µM and a Vmax [1] of 188.45 pmol/mg protein/min.
